Consider one compound from ChEMBL document CHEMBL5579886, “Selective Degradation of MLK3 by a Novel CEP1347-VHL-02 PROTAC Compound Limits the Oncogenic Potential of TNBC” (J Med Chem, 2024).

The source made the active and inactive calls. No cut-off for these calls is given here.

Experiment [1] addresses T1, von Hippel-Lindau disease tumor suppressor/Mitogen-activated protein kinase kinase kinase 11 (Homo sapiens, UniProt Q16584+P40337). In words: PROTAC activity at VHL/MLK3 in human MDA-MB-468 cells assessed as protein degradation measured after 24 hrs by Western blot analysis. Type of experiment: cell-based. Summed up:
(§1)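 Endogenous MLK3: cells seeded at 100 000/well, treated next day for 24 h with PROTAC at 0.1–5 μM, DMSO control; immunoblot with GAPDH or β-actin loading control. Remaining MLK3 percentage plotted against concentration to derive DC50 and Dmax.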
In general terms: A western blot detects proteins with antibodies after separation by electrophoresis.
Target sequence in this assay (Q16584 whole entry): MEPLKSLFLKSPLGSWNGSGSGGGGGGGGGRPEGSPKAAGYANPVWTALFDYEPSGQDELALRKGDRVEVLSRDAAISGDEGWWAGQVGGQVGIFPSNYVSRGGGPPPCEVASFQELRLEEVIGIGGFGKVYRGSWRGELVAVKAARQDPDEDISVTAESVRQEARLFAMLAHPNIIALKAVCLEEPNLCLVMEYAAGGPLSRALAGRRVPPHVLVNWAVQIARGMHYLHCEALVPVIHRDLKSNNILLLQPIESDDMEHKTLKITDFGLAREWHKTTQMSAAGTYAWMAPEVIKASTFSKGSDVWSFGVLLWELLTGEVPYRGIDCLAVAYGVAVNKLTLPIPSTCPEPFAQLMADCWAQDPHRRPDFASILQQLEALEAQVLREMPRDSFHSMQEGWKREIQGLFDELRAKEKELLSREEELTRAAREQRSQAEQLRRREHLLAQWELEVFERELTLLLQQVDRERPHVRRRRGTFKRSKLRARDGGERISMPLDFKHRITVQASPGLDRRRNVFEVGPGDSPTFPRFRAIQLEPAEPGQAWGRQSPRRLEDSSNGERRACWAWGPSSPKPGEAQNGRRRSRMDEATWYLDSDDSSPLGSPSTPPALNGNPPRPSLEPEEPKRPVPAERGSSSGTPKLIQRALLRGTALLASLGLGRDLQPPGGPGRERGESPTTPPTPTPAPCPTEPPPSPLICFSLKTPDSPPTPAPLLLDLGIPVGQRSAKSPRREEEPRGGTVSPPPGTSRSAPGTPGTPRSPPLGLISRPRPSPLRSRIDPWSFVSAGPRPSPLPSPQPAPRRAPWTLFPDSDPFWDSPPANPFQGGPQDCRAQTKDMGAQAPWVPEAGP
Target sequence in this assay (P40337 whole entry): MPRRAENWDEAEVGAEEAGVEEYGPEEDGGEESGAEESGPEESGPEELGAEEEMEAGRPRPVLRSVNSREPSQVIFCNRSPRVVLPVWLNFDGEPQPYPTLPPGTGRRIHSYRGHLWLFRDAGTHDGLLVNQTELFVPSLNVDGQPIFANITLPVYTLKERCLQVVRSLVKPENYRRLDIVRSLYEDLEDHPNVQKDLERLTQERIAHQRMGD

Experiment [2] deals with MDA-MB-468. In words: Growth inhibition of human MDA-MB-468 cell spheroids in hydrogel at 1 uM incubated for 10 days. Particulars: time 10.0 day. Type of experiment: functional, cell-based. The essentials:
(§2)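 4000 cells plated on top of hydrogels and grown 10 days with 1 μM PROTAC or DMSO; spheroid formation and size scored.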

For experiment [3], the target named is T1, von Hippel-Lindau disease tumor suppressor/Mitogen-activated protein kinase kinase kinase 11. In words: PROTAC activity at VHL/MLK3 in human MCF7 cells assessed as protein degradation at 1 uM measured after 24 hrs by immunoblot analysis. Type of experiment: cell-based. Summed up: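 MCF-7 and MDA-MB-468 cells were treated for 24 h across 0.1–5 μM, with DMSO as control. MLK3 was immunoblotted and quantified as percent remaining versus concentration, from which DC50 and Dmax were derived.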
Target sequence in this assay (P40337 whole entry, looked up): as the sequence (P40337 whole entry) above
Target sequence in this assay (Q16584 whole entry, looked up): as the sequence (Q16584 whole entry) above

Experiment [4] has as its target T2, von Hippel-Lindau disease tumor suppressor/Mitogen-activated protein kinase kinase kinase 10 (Homo sapiens) (UniProt Q02779+P40337). In words: PROTAC activity at VHL/DOX-inducible MLK2 (unknown origin) overexpressed in human A-375 cells assessed as protein degradation at 0.1 to 5 uM incubated for 24 hrs by immunoblot analysis. The class given is cell-based. Particulars: dose 0.1-5 µM. Summed up: (§3)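 A375 cells carried lentiviral DOX-inducible MLK1, MLK2 or MLK4 and were grown in RPMI-1640 with 10% FBS. Cells were seeded at 100 000/well and induced with 1 μg/mL DOX. After 24 h they were treated at 0.1–5 μM for 24 h, with DMSO as control. Levels were read by ECL immunoblot of RIPA lysates, with GAPDH or β-actin loading control.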

Experiment [5] deals with MDA-MB-468. In words: Effect on MLK3 mRNA level in human MDA-MB-468 cells at 1 uM measured after 24 hrs by RT-qPCR analysis. Type of experiment: functional, cell-based. Summed up:
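Total RNA extracted from MCF-7 and MDA-MB-468 cells 24 h after PROTAC treatment, purity and concentration checked spectrophotometrically, reverse transcribed to cDNA and MLK3 transcript quantified by RT-qPCR.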
A general note: Quantitative PCR measures a nucleic acid by following its amplification.

Experiment [6] concerns the target T1, von Hippel-Lindau disease tumor suppressor/Mitogen-activated protein kinase kinase kinase 11. In words: PROTAC activity at VHL/MLK3 in human MCF7 cells assessed as protein degradation at 1 uM measured after 24 hrs by immunoblot analysis.
Target sequence in this assay (P40337 whole entry, looked up): as the sequence (P40337 whole entry) above
Target sequence in this assay (Q16584 whole entry, looked up): as the sequence (Q16584 whole entry) above
Experiment [7] has the same target. In words: PROTAC activity at VHL/MLK3 in human MDA-MB-468 cells assessed as half life of protein degradation at 1 uM by Western blot analysis. Type of experiment: cell-based. Summed up:
(§4)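 Endogenous MLK3: cells seeded at 100 000/well, treated next day with 1 μM PROTAC for 4–48 h, DMSO control; immunoblot with GAPDH or β-actin loading control. Remaining MLK3 quantified over time and t1/2 derived.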
Target sequence in this assay (P40337 whole entry, looked up): as the sequence (P40337 whole entry) above
Target sequence in this assay (Q16584 whole entry, looked up): as the sequence (Q16584 whole entry) above

Experiment [8] has as its target T3, von Hippel-Lindau disease tumor suppressor/Mitogen-activated protein kinase kinase kinase 21 (Homo sapiens) (UniProt P40337+Q5TCX8). In words: PROTAC activity at VHL/DOX-inducible MLK4 (unknown origin) overexpressed in human A-375 cells assessed as protein degradation at 0.1 to 5 uM incubated for 24 hrs by immunoblot analysis. Type of experiment: cell-based. The note with it: dose 0.1-5 µM. Summed up:
as §3

In experiment [9] the target is T1, von Hippel-Lindau disease tumor suppressor/Mitogen-activated protein kinase kinase kinase 11. In words: PROTAC activity at VHL/MLK3 in human MCF7 cells assessed as decrease in JNK pathway at 1 uM measured after 24 hrs by immunoblot analysis. Type of experiment: cell-based.
Target sequence in this assay (P40337 whole entry, looked up): as the sequence (P40337 whole entry) above
Target sequence in this assay (Q16584 whole entry, looked up): as the sequence (Q16584 whole entry) above
Experiment [10] has as its target T2, von Hippel-Lindau disease tumor suppressor/Mitogen-activated protein kinase kinase kinase 10 (Homo sapiens). In words: PROTAC activity at IAP/MLK2 in human MDA-MB-468 cells assessed as protein degradation at 1 uM incubated for 24 hrs by immunoblot analysis. The class given is cell-based. Summed up: (§5)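 Endogenous MLK1, MLK2 or MLK4 levels in MCF-7 and MDA-MB-468 cells. Cells were grown in high-glucose DMEM with 10% FBS, seeded at 100 000 cells/well and treated the next day for 24 h, with DMSO as control. Lysis was in RIPA with protease inhibitor, followed by 10% SDS-PAGE, nitrocellulose transfer and ECL immunoblot with GAPDH or β-actin as loading control.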

Experiment [11] has as its target T1, von Hippel-Lindau disease tumor suppressor/Mitogen-activated protein kinase kinase kinase 11. In words: PROTAC activity at VHL/MLK3 in human MCF7 cells assessed as protein degradation measured after 24 hrs by Western blot analysis. Type of experiment: cell-based. Summed up: as §1
Target sequence in this assay (Q16584 whole entry): as above
Target sequence in this assay (P40337 whole entry): as the sequence (P40337 whole entry) above
In experiment [12] the target is T3, von Hippel-Lindau disease tumor suppressor/Mitogen-activated protein kinase kinase kinase 21 (Homo sapiens). In words: PROTAC activity at IAP/MLK4 in human MDA-MB-468 cells assessed as protein degradation at 1 uM incubated for 24 hrs by immunoblot analysis. The class given is cell-based. The essentials: as §5
Experiment [13] deals with MCF7. In words: Growth inhibition of human MCF7 cell spheroids in hydrogel at 1 uM incubated for 10 days. The note with it: time 10.0 day. The class given is functional, cell-based. The essentials: as §2
Experiment [14] has as its target T1, von Hippel-Lindau disease tumor suppressor/Mitogen-activated protein kinase kinase kinase 11. In words: PROTAC activity at VHL/MLK3 in human MDA-MB-468 cells assessed as protein degradation at 0.1 to 5 uM measured after 24 hrs by Western blot analysis relative to control. Type of experiment: cell-based. The note with it: dose 0.1-5 µM. The essentials: as §1
Target sequence in this assay (P40337 whole entry, looked up): as the sequence (P40337 whole entry) above
Target sequence in this assay (Q16584 whole entry, looked up): as the sequence (Q16584 whole entry) above

Experiment [15] has the same target. In words: PROTAC activity at VHL/DOX-inducible MLK3 (unknown origin) overexpressed in human HCC1806 cells assessed as protein degradation at 0.5 uM measured after 2 hrs by immunoblot analysis relative to control. Type of experiment: cell-based. The essentials: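 HCC1806 cells with DOX-inducible MLK3 were induced with 1 μg/mL DOX for 24 h, then treated at 0.5 μM for times from 2 to 24 h, with DMSO as control. MLK3 was measured by immunoblot of RIPA lysates with ECL detection.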
Target sequence in this assay (P40337 whole entry, looked up): as the sequence (P40337 whole entry) above
Target sequence in this assay (Q16584 whole entry, looked up): as the sequence (Q16584 whole entry) above

In experiment [16] the target is von Hippel-Lindau disease tumor suppressor/Mitogen-activated protein kinase kinase kinase 9 (Homo sapiens) (UniProt P80192+P40337). In words: PROTAC activity at VHL/MLK1 in human MCF7 cells assessed as protein degradation at 1 uM incubated for 24 hrs by immunoblot analysis. Type of experiment: cell-based. Summed up: as §5
Experiment [17] deals with T1, von Hippel-Lindau disease tumor suppressor/Mitogen-activated protein kinase kinase kinase 11. In words: PROTAC activity at VHL/MLK3 in human MCF7 cells assessed as half life of protein degradation at 1 uM by Western blot analysis. The class given is cell-based. Summed up: as §4
The subject of experiment [18] is MCF7. In words: Inhibition of cell migration in human MCF7 cells at 1 uM incubated for 24 hrs by transwell assay. The class given is functional, cell-based. The essentials: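 Boyden inserts, 8 μm pores: 200 000 cells in serum-free DMEM with 1 μM PROTAC or DMSO, 20% FBS DMEM below as chemoattractant, 24 h at 37 °C, 5% CO2. Migrated cells fixed, crystal violet stained and counted by image analysis; at least three repeats.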

Experiment [19] addresses T2, von Hippel-Lindau disease tumor suppressor/Mitogen-activated protein kinase kinase kinase 10 (Homo sapiens). In words: PROTAC activity at VHL/MLK2 in human MCF7 cells assessed as protein degradation at 1 uM incubated for 24 hrs by immunoblot analysis. Type of experiment: cell-based. The essentials: as §5
The target in experiment [20] is T1, von Hippel-Lindau disease tumor suppressor/Mitogen-activated protein kinase kinase kinase 11. In words: PROTAC activity at VHL/DOX-inducible MLK3 (unknown origin) overexpressed in human A-375 cells assessed as protein degradation at 0.1 uM incubated for 24 hrs by immunoblot analysis. Type of experiment: cell-based. Summed up:
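A375 cells with DOX-inducible MLK3 were seeded at 100 000/well and induced with 1 μg/mL DOX for 24 h. Eight VHL-based PROTACs were then tested at 0.1–5 μM for 24 h, with DMSO as control. MLK3 was detected by ECL immunoblot of RIPA lysates, normalised to GAPDH or β-actin.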

T2 sequence (P40337 whole entry, looked up): as the sequence (P40337 whole entry) above
T2 sequence (Q02779 whole entry, looked up): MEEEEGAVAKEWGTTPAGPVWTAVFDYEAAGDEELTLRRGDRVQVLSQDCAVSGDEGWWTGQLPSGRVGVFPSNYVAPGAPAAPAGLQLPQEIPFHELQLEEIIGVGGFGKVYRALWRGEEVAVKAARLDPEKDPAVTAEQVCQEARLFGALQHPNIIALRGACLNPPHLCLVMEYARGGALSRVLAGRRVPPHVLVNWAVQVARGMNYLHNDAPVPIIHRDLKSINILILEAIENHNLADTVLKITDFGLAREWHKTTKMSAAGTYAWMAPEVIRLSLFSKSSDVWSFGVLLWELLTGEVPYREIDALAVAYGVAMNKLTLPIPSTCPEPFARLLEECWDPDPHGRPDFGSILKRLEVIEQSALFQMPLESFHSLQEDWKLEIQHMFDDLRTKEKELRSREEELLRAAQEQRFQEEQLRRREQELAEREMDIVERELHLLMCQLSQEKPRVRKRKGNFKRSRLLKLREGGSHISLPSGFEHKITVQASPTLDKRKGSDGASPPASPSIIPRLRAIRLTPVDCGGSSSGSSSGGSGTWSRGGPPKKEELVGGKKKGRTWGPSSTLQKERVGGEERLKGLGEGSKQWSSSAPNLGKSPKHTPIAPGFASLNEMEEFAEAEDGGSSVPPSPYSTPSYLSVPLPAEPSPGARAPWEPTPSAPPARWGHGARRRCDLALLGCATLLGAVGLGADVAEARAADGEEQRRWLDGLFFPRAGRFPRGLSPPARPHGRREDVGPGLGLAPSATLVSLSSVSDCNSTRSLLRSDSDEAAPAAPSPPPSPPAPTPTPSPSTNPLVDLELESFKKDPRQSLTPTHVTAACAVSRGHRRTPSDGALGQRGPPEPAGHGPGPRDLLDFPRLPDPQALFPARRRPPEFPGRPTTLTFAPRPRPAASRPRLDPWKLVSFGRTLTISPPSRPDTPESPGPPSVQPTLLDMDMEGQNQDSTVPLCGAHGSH
T3 sequence (P40337 whole entry, looked up): as the sequence (P40337 whole entry) above
T3 sequence (Q5TCX8 whole entry, looked up): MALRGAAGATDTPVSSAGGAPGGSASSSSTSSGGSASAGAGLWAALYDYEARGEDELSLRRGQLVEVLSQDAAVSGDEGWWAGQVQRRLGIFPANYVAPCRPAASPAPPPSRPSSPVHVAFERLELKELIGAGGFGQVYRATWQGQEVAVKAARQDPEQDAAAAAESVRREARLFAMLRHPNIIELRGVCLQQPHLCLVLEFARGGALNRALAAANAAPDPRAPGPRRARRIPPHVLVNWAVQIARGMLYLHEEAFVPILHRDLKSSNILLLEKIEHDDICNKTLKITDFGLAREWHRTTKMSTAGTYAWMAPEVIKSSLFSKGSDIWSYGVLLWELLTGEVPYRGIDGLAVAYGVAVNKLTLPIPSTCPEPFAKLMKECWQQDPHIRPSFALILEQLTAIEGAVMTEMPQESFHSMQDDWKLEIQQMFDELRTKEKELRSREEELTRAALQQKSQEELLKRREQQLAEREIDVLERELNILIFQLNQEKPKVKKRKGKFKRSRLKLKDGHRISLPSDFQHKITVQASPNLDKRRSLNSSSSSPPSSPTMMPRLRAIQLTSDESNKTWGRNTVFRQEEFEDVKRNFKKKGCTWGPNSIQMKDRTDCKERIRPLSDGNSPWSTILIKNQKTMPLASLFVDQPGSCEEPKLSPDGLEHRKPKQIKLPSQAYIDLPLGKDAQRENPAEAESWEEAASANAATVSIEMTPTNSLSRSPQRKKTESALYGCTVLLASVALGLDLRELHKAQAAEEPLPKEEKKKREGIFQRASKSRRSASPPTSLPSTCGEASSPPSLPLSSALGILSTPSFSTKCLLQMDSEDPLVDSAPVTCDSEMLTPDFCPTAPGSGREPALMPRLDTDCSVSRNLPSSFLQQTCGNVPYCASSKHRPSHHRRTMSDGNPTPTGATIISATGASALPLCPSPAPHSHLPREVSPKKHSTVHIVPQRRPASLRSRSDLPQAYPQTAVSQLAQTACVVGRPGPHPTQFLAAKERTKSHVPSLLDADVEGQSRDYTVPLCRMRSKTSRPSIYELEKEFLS

As to `CCSCc1ccc2c(c1)c1c3c(c4c5cc(CSCC)ccc5n5c4c1n2[C@H]1C[C@](O)(C(=O)NCCOCCOCCOCC(=O)N[C@H](C(=O)N2C[C@H](O)C[C@H]2C(=O)N[C@@H](C)c2ccc(-c4scnc4C)cc2)C(C)(C)C)[C@]5(C)O1)CNC3=O`, the DC50 in experiment [1] came out at 300 nM; in [11], 50 nM. Also, in experiment [2], the “growth inhibition (GI)” value was “Active”. Also, the result in experiment [3], in experiment [6], in experiment [9] and in [20] was Active. Also, the outcome in experiment [4], in experiment [5], in [8], in experiment [10], in experiment [12] and in experiment [16] was inactive. Further, the result in experiment [19] was inactive. In addition, the T1/2 was 4 h in experiment [7] and 2.5 h in [17]. Moreover, the “growth inhibition (GI)” value in experiment [13] is “inactive”. In addition, the Emax in experiment [14] was determined as 63%. In addition, the Activity in experiment [15] turned out to be 100%. The inhibition entry in experiment [18] was “inactive”.

One may read the DC50 as the midpoint of the concentration-degradation curve. As a reminder, the Emax is the size of the effect at its maximum, as opposed to the concentration needed.
